Each structure is given as a SMILES string.

As usually defined, the IC50 is the concentration that gives 50% inhibition.

The target of assay [1] is Sodium/hydrogen exchanger 1 (Homo sapiens, UniProt P19634). The assay can be described thus: Inhibition of human NHE1 expressed in PS120 cells. It is filed as cell-based. A digest of the protocol: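 PS120 variant cells selectively expressing human NHE-1. Inhibition measured as the effect on sodium-dependent pH recovery after imposed intracellular acidosis. IC50 values are means of three experiments.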

The test system of assay [2] is Heart. The assay can be described thus: Cardioprotective effect against ischemia reperfusion injury in rat heart assessed as recovery of rate pressure product at 10 uM. It is filed as functional. In outline:
(§1)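 Isolated rat heart ischemia/reperfusion model. Hearts exposed to 10 µM compound for 10 min before ischemia. Read-outs are recovery of contractile function as rate-pressure product (% RPP) and left ventricular end-diastolic pressure (mmHg), each compared with a vehicle group. Values are means, n = 3 or higher.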

In assay [3] the test system is Heart. Description: Cardioprotective effect against ischemia reperfusion injury in rat heart assessed as left ventricular end diastolic pressure at 10 uM. It is filed as functional. In outline: as §1
A further assay has as its system Rattus norvegicus. Description: Cardioprotective effect against ischemia reperfusion injury in rat myocardial infarction model assessed as ratio of infarction size to area at risk at 0.1 mg/kg, iv. It is filed as functional, Myocardium. In outline: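 Rat myocardial infarction model. Animals stabilized 20 min after left thoracotomy, then 45 min coronary artery occlusion and 90 min reperfusion. Compound given at 0.1 mg/kg as bolus intravenous injection 5 min before ischemia onset. Infarct size measured as a ratio to area at risk (IS/AAR, %), compared with vehicle. Means, n = 3 or higher.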

Chain of Sodium/hydrogen exchanger 1 (P19634 whole entry): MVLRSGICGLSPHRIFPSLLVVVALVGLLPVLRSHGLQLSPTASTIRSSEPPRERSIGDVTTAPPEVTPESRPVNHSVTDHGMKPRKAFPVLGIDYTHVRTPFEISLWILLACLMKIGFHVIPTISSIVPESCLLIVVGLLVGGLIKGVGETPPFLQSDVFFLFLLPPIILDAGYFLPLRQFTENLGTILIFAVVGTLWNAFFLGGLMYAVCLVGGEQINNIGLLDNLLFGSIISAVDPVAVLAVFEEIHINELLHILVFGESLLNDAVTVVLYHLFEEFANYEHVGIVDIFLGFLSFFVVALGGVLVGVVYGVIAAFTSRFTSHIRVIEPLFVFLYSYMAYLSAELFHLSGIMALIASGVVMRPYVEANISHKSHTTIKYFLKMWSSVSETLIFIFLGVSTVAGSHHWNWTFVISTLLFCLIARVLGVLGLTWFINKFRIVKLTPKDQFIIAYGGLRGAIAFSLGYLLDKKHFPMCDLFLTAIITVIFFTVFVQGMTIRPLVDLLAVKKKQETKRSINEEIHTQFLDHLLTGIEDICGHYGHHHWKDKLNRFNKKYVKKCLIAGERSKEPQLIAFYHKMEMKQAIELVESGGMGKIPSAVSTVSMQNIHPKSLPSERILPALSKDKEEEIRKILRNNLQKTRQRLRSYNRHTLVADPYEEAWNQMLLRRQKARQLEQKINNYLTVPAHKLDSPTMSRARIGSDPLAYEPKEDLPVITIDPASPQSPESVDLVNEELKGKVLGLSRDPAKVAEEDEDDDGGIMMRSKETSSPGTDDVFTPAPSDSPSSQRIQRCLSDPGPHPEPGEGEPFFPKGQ

In assay [1], `N=C(N)NC(=O)c1oc(-c2cccc(Cl)c2)cc1-n1cccc1` had an IC50 of 3000 nM.

In assay [1], `NC(N)=NC(=O)c1oc(-c2ccccc2F)cc1N` came in with an IC50 of 1200 nM. The Activity with Heart [2] worked out at 62%; in the assay with Heart [3], 20 mmHg.

In assay [1], `COc1ccccc1-c1cc(N)c(C(=O)N=C(N)N)o1` yielded an IC50 of 150 nM. Moreover, the Activity worked out at 30% in the assay with Heart [2], 31 mmHg with Heart [3] and 55% in the assay with Rattus norvegicus.

Compound `Cc1cccc(-c2cc(N)c(C(=O)NC(=N)N)o2)c1` had an IC50 in assay [1] of 770 nM. This lies in the sub-micromolar range.

As for `CC(=O)N(C)c1cc(-c2ccccc2)oc1C(=O)NC(=N)N`, in assay [1], the half-inhibitory concentration (IC50) is > 30000 nM.

As to `NC(N)=NC(=O)c1oc(-c2cccc(Cl)c2)cc1N`, the IC50 in assay [1] came out at 150 nM. The Activity in the assay on Heart [2] came to 33%; in the assay on Heart [3], 27 mmHg; with Rattus norvegicus, 53%.

In the case of `CC(=O)N(C)c1cc(-c2cc(Cl)ccc2Cl)oc1C(=O)N=C(N)N`, the IC50 in assay [1] was > 30000 nM.

Compound `COc1ccc(Cl)cc1-c1cc(N(C)C(C)=O)c(C(=O)NC(=N)N)o1` had an IC50 in assay [1] of 33000 nM. That is a double-digit micromolar value.

For `COc1ccc(F)cc1-c1cc(N)c(C(=O)NC(=N)N)o1`, half-maximal inhibition in assay [1] (IC50) was put at 120 nM. Compared with the last compound, the IC50 is about 280-fold lower.

For `Cc1cc(-c2cc(F)ccc2F)oc1C(=O)N=C(N)N`, the IC50 in assay [1] is 130 nM.

Consider `Cc1ccc(C)c(-c2cc(N)c(C(=O)NC(=N)N)o2)c1`, for which the IC50 in assay [1] amounted to 72 nM.

In assay [1], `COc1ccc(Cl)cc1-c1cc(C)c(C(=O)N=C(N)N)o1` showed a half-maximal inhibitory concentration (IC50) of 10 nM. For the same compound, the Activity in the assay with Heart [2] is 0.3%; in the assay with Heart [3] it was 34 mmHg.

In assay [1], `COc1ccc(Cl)cc1-c1cc(N)c(C(=O)N=C(N)N)o1` displayed an IC50 of 15 nM. Besides, the Activity is 27% with Heart [2] and 29 mmHg with Heart [3].

With `CCc1cc(-c2cccc(Cl)c2)oc1C(=O)NC(=N)N`, the IC50 in assay [1] stood at 230 nM.

For the compound `COc1ccc(Cl)cc1-c1cc(-c2ccccc2)c(C(=O)NC(=N)N)o1`, the IC50 in assay [1] worked out at 5600 nM.

Turning to `CN(C)c1cc(-c2cccc(Cl)c2)oc1C(=O)N=C(N)N`, in assay [1], the midpoint of inhibition, the IC50, lay at 120 nM. Compared with the last compound, the IC50 is about 47-fold lower.

`CC(=O)Nc1cc(-c2ccccc2)oc1C(=O)N=C(N)N` showed an IC50 in assay [1] of 14000 nM.

Turning to `CC(=O)Nc1cc(-c2cc(Cl)ccc2Cl)oc1C(=O)N=C(N)N`, in assay [1], the 50% inhibitory concentration (IC50) was determined as 6200 nM.

Regarding `COc1ccc(Cl)cc1-c1cc(NC(C)=O)c(C(=O)N=C(N)N)o1`, the IC50 in assay [1] was 4500 nM.

In assay [1], `CNc1cc(-c2cc(Cl)ccc2Cl)oc1C(=O)N=C(N)N` gave an IC50 of 96 nM.

Take `N=C(N)NC(=O)c1oc(-c2cccc(Cl)c2)cc1N1CCCC1`: the IC50 in assay [1] was 5100 nM.

The compound `NC(N)=NC(=O)c1oc(-c2cccc(Cl)c2)cc1N1CCCCC1` came in with an IC50 in assay [1] of 16000 nM. This IC50 is about 3.1-fold higher than that of the compound before.

For the compound `N=C(N)NC(=O)c1oc(-c2cc(F)ccc2F)cc1N`, the IC50 in assay [1] stood at 410 nM.

Take `NC(N)=NC(=O)c1oc(-c2cc(Cl)ccc2Cl)cc1N1CCCC1`: in assay [1], the IC50 is 480 nM.

For `NC(N)=NC(=O)c1oc(-c2cc(Cl)ccc2Cl)cc1N1CCCCC1`, half-maximal inhibition in assay [1] (IC50) was put at 480 nM.

The compound `N=C(N)NC(=O)c1oc(-c2cc(Cl)ccc2Cl)cc1N` returned an IC50 in assay [1] of 8 nM.

As to `CC(=O)N(C)c1cc(-c2cccc(Cl)c2)oc1C(=O)NC(=N)N`, in assay [1], the IC50 was > 30000 nM.

`CN(C)c1cc(-c2ccccc2)oc1C(=O)N=C(N)N` showed a concentration for half-maximal inhibition (IC50) in assay [1] of 120 nM.

`CN(C)c1cc(-c2cc(Cl)ccc2Cl)oc1C(=O)NC(=N)N` gave an IC50 in assay [1] of 9 nM.

With `COc1ccc(Cl)cc1-c1cc(N(C)C)c(C(=O)N=C(N)N)o1`, 12 nM corresponded to half-maximal inhibition in assay [1] (IC50). Further, the Activity with Heart [2] is reported as 6.4%; in the assay on Heart [3], 40 mmHg.

The compound `CNc1cc(-c2cccc(Cl)c2)oc1C(=O)N=C(N)N` had an IC50 in assay [1] of 820 nM.

The compound `Cc1cc(-c2cccc(Cl)c2)oc1C(=O)NC(=N)N` displayed an IC50 in assay [1] of 24 nM.

Turning to `CNc1cc(-c2ccccc2)oc1C(=O)N=C(N)N`, the concentration for half-maximal inhibition (IC50) in assay [1] is 820 nM.

`Cc1cc(-c2cc(Cl)ccc2Cl)oc1C(=O)NC(=N)N` showed an IC50 in assay [1] of 16 nM.

As to `N=C(N)NC(=O)c1oc(-c2ccccc2)cc1N`, the IC50 in assay [1] worked out at 2300 nM.

`Cc1ccccc1-c1cc(N)c(C(=O)N=C(N)N)o1` yielded an IC50 in assay [1] of 240 nM. For the same compound, the Activity with Heart [2] was determined as 30%; in the assay with Heart [3], 28 mmHg; in the assay with Rattus norvegicus, 47%.

For `NC(N)=NC(=O)c1oc(-c2cccc(F)c2)cc1N`, the IC50 in assay [1] is 680 nM. Besides, the Activity with Heart [2] turned out to be 49%; with Heart [3] it was 25 mmHg.

Turning to `CC(=O)Nc1cc(-c2cccc(Cl)c2)oc1C(=O)NC(=N)N`, the IC50 in assay [1] was 14000 nM.

Turning to `CC(C)c1ccc(C(=O)N=C(N)N)cc1S(C)(=O)=O` [CARIPORIDE], the Activity with Heart [2] stood at 48%; with Heart [3], 24 mmHg; in the assay on Rattus norvegicus it was 41%.

The values above are taken from ChEMBL document CHEMBL1148836, “3-Substituted-(5-arylfuran-2-ylcarbonyl)guanidines as NHE-1 inhibitors” (Bioorg Med Chem Lett, 2007).
